Each block holds one compound with its values, some of them ahead of it.
Columns and labels:
[1] = Intrinsic clearance in rat hepatic microsomes; format: in vitro ADME; details: predicted hepatic clearance from in vitro intrinsic clearance
[2] = Intrinsic clearance in human hepatic microsomes; format: in vitro ADME; details: predicted hepatic clearance from in vitro intrinsic clearance
M5 [3] = molecular target: T1, M5 (Homo sapiens, UniProt P08912); assay: Muscarinic receptor subtype selectivity, M5; format: cell-based; details: for selectivity versus M5: data not shown; for potency at M5 relative to M4: antagonist
T1 sequence (P08912 1-532): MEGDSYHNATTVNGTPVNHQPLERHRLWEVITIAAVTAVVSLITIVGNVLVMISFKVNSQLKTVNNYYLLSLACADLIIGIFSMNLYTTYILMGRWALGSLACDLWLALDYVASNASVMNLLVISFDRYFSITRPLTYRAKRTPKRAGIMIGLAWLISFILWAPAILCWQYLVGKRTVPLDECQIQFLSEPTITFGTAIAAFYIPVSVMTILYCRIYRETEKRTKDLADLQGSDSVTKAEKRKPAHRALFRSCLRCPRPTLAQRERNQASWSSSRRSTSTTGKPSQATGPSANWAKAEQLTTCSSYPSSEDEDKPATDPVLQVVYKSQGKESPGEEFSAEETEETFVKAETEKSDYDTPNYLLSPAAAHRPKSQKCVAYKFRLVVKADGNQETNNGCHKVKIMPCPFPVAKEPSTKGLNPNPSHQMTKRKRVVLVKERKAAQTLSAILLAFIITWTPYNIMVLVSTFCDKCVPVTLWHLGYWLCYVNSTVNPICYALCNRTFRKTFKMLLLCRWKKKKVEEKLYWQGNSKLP

M1 [4] = molecular target: T2, M1 (Homo sapiens, UniProt P11229); assay: Muscarinic receptor subtype selectivity, M1; format: cell-based; details: for selectivity versus M1: data not shown; for potency at M1 relative to M4: antagonist
T2 sequence (P11229 1-460): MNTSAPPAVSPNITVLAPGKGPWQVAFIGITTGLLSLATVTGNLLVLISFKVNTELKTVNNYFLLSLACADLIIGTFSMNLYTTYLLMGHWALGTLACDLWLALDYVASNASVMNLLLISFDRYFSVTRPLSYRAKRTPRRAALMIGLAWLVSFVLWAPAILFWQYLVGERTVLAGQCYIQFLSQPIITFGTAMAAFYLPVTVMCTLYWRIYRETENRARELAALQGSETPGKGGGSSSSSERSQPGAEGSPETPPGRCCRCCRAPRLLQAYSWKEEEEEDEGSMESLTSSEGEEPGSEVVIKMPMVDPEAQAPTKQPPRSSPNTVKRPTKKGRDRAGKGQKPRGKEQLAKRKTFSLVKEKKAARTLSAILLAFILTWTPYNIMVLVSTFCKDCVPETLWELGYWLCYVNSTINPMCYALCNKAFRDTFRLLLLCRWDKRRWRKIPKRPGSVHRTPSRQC

[5] = Metabolite identification; format: in vitro ADME; details: rat hepatic microsomes, NADPH-dependent
[6] = Metabolite identification; format: in vitro ADME; details: human hepatic microsomes, NADPH-dependent
M1 [7] = molecular target: T2, M1; assay: Built-in HTS counterscreen, human M1; format: cell-based
[8] = Rat brain:plasma distribution; format: in vivo; details: in words
human M4 = molecular target: T3, human M4 (Homo sapiens, UniProt P08173); format: cell-based; details: read-out: % ACh Max ± SEM
T3 sequence (P08173 1-479): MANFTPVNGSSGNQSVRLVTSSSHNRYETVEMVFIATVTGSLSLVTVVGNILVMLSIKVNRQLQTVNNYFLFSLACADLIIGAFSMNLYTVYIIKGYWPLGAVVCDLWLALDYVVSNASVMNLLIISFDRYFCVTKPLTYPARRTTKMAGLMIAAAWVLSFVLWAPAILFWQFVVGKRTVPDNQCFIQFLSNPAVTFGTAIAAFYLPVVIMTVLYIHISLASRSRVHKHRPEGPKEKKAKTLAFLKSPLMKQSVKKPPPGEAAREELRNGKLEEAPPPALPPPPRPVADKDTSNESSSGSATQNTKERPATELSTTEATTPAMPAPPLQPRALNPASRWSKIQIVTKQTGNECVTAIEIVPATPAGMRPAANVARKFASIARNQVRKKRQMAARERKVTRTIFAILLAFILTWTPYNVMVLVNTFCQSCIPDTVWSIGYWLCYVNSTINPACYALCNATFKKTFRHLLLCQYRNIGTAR
Outline: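 Functional Ca2+ mobilization read-out in CHO cells co-expressing human M4 and the chimeric G protein Gqi5. Test compound is applied with a fixed ~EC20 concentration of acetylcholine. PAM potency is reported as EC50/pEC50 and efficacy as % of the acetylcholine maximum. Values are means of at least three independent determinations.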

M5 [9] = molecular target: T1, M5; assay: Built-in HTS counterscreen, human M5; format: cell-based
rodent = details: cited from earlier work
M2 = molecular target: T4, M2 (Homo sapiens, UniProt P08172); assay: Muscarinic receptor subtype selectivity, M2; format: cell-based; details: antagonist
T4 sequence (P08172 1-466): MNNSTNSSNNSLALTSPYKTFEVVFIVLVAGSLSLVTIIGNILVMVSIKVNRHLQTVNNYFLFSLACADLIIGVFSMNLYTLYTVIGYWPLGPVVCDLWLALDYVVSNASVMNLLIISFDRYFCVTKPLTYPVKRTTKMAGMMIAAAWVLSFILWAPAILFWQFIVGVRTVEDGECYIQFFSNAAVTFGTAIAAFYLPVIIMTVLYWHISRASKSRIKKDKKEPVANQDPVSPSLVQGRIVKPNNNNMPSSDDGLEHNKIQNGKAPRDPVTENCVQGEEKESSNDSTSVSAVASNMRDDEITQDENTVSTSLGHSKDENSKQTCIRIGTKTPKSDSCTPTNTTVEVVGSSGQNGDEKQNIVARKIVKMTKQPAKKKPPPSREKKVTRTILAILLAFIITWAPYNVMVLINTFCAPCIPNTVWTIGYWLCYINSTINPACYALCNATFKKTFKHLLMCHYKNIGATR

CYP450 = CYP450 inhibition profile; format: in vitro ADME; details: in words
M3 = M3 (Homo sapiens, UniProt P20309); assay: Muscarinic receptor subtype selectivity, M3; format: cell-based; details: antagonist
rats = details: by potentiation of receptor activation by endogenous acetylcholine; cited from earlier work

Chain of M3 (P20309 whole entry): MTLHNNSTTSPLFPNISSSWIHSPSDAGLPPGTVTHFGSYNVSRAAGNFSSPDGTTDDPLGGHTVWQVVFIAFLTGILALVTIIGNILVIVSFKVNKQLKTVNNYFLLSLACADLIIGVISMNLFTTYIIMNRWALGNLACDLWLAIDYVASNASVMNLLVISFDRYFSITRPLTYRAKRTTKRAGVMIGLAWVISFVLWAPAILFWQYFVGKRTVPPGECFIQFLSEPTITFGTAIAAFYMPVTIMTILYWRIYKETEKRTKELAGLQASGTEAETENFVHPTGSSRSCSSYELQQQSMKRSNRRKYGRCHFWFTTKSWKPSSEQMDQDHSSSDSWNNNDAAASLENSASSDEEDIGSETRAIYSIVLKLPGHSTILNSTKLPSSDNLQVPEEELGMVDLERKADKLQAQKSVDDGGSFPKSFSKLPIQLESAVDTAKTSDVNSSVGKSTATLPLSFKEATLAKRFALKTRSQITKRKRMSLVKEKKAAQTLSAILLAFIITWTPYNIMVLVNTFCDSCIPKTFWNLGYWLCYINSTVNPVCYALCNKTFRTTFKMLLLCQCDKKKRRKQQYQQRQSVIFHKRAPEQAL

selectivity versus M5 (M5 [3]): retaining selectivity
selectivity versus M1 (M1 [4]): retaining selectivity
SMILES: Cc1sc2ncnc(N3CCC(C(=O)Nc4cc(Cl)ccc4Cl)CC3)c2c1C [10h]

activity on human M1 (M1 [7]): inactive
CNS penetration [8]: not CNS penetrant
Emax (human M4): 91 ± 4%
activity on human M5 (M5 [9]): inactive
SMILES: Cc1sc2ncnc(N3CCC(C(=O)Nc4ccc(S(N)(=O)=O)cc4)CC3)c2c1C [compound 5]

predicted CLhep, rat [1]: 50 mL/min/kg
predicted CLhep, human [2]: 12 mL/min/kg
SMILES: Cc1ccc(OC2CCN(c3ncnc4ccc(F)cc34)CC2)cn1 [17b]

predicted CLhep, rat [1]: 68 mL/min/kg
predicted CLhep, human [2]: 14 mL/min/kg
SMILES: Cc1sc2ncnc(N3CCC(C(=O)N4CC[C@H](F)C4)CC3)c2c1C [11b]

potency at M5 relative to M4 (M5 [3]): similarly potent
potency at M2 relative to M4 (M2): similarly potent
CYP450 inhibition profile (CYP450): acceptable
potency at M3 relative to M4 (M3): similarly potent
potency at M1 relative to M4 (M1 [4]): similarly potent
SMILES: CCCCN(c1ccc(C)nc1)C1CCN(c2ncnc3sc(C)c(C)c23)CC1 [compound 20]

potency at M5 relative to M4 (M5 [3]): similarly potent
potency at M2 relative to M4 (M2): similarly potent
CYP450 inhibition profile (CYP450): acceptable
potency at M3 relative to M4 (M3): similarly potent
potency at M1 relative to M4 (M1 [4]): similarly potent
SMILES: CCCN(c1ccc(C)nc1)C1CCN(c2ncnc3sc(C)c(C)c23)CC1 [compound 19]

The remaining lines, values behind:

SMILES: Cc1sc2ncnc(N3CCC(C(=O)N4CCCC4)CC3)c2c1C [11a]
predicted CLhep, rat [1]: 67 mL/min/kg
predicted CLhep, human [2]: 16 mL/min/kg

SMILES: Cc1sc2ncnc(N3CCC(C(=O)Nc4ccc(S(C)(=O)=O)cc4)CC3)c2c1C [10e]
selectivity versus M5 (M5 [3]): retaining selectivity
selectivity versus M1 (M1 [4]): retaining selectivity

SMILES: Cc1ccc(OC2CCN(c3ncnc4sc(C)c(C)c34)CC2)cn1 [14b]
predicted CLhep, rat [1]: 68 mL/min/kg
major pathway of metabolism in rat [5]: hydroxylation of the 5,6-dimethyl moiety
predicted CLhep, human [2]: 20 mL/min/kg
major metabolic route in human [6]: heteroatom (likely the thiophene sulfur) oxidation

SMILES: Cc1nnc2sc(C(=O)NCc3ccc(S(=O)(=O)C(F)(F)F)cc3)c(N)c2c1C [VU0467154]
in vivo efficacy in rodent antipsychotic and cognition models (rodent): robust in vivo efficacy

SMILES: Cc1sc2ncnc(N3CCC(C(=O)Nc4ccc(F)cc4Cl)CC3)c2c1C [10g]
selectivity versus M5 (M5 [3]): retaining selectivity
selectivity versus M1 (M1 [4]): retaining selectivity

SMILES: COc1ccc(CNC(=O)c2sc3nc(C)cc(C)c3c2N)cc1 [VU0152100]
antipsychotic-like activity in rats (rats): displayed antipsychotic-like activity
